Where “and” joins values, the source holds several entries; their conditions need not be identical. Identical values can stand only once.
tested on: not listed separately; experiment: (§1) Neurotoxic dose (TD50) from horizontal screen in mice; format: toxicity, organism-based; details: mouse, in vivo
How it was run: (§2)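 Male CF-1 mice, ip dosing in 30% PEG 400 unless otherwise noted. Trained mice are placed on a 13 × 13 cm no. 4 mesh wire screen on a vertical rod, which is rotated 180°. Impairment is scored as failure to climb to the top within 1 min. TD50 comes from a dose-response at the time of peak anticonvulsant activity, with 3–4 doses and 12 mice/dose. Some entries used the rotorod instead.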

SMILES	TD50
CON(C)C(NC(C)=O)C(=O)NCc1ccccc1 (stereo unspecified)	50.5 mg/kg
CC(=O)NC(C(=O)NCc1ccccc1)c1ccco1 (stereo unspecified)	40 mg/kg
CCOC(NC(C)=O)C(=O)NCc1ccccc1 (stereo unspecified)	> 112 mg/kg
CONC(NC(C)=O)C(=O)NCc1ccccc1 (stereo unspecified)	46 mg/kg

species: Mus musculus; experiment: as §1; format: toxicity, organism-based; details: in vivo; how it was run: as §2

SMILES	TD50
COC(NC(C)=O)C(=O)NCc1ccccc1 (stereo unspecified)	> 100 mg/kg and < 300 mg/kg

tested on: Mus musculus; experiment: Concentration required to prevent seizures upon intraperitoneal administration in mice in MES (maximal electroshock seizure) test.; format: functional; details: not given
How it was run: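 Male CF-1 mice dosed ip with compound in 30% PEG 400 (one compound in acacia). Pilot groups of 4 mice per dose tested at 0.5, 1 and 4 h for protection against maximal electroshock seizures.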

SMILES	ED50
CC(=O)NC(NC(C)=O)C(=O)NCc1ccccc1	<300 mg/kg and >100 mg/kg

same assay, conditions: Mus musculus, ip; read-out: ED50

SMILES	ED50
CSC(NC(C)=O)C(=O)NCc1ccccc1 (stereo unspecified)	> 100 mg/kg
CC(=O)NC(NO)C(=O)NCc1ccccc1 (stereo unspecified)	100 mg/kg
CON(C)C(NC(C)=O)C(=O)NCc1ccccc1 (stereo unspecified)	6.7 mg/kg
CC(=O)NC(Nc1cc[nH]n1)C(=O)NCc1ccccc1 (stereo unspecified)	100 mg/kg
CC(=O)NC(C(=O)NCc1ccccc1)N1CCCO1 (stereo unspecified)	31.4 mg/kg
CC(=O)NC(Nc1ccccc1)C(=O)NCc1ccccc1 (stereo unspecified)	> 300 mg/kg
CC(=O)NC(C(=O)NCc1ccccc1)N(C)C (stereo unspecified)	45.3 mg/kg
CC(=O)NC(N)C(=O)NCc1ccccc1 (stereo unspecified)	65.1 mg/kg
CC(=O)NC(NNc1ccccc1)C(=O)NCc1ccccc1 (stereo unspecified)	100 mg/kg
CC[S+]([O-])C(NC(C)=O)C(=O)NCc1ccccc1 (stereo unspecified)	> 100 mg/kg
CC(=O)NC(C(=O)NCc1ccccc1)N(C)O (stereo unspecified)	30 mg/kg
CCS(=O)(=O)C(NC(C)=O)C(=O)NCc1ccccc1 (stereo unspecified)	> 100 mg/kg
CC(=O)NC(Oc1ccccc1)C(=O)NCc1ccccc1 (stereo unspecified)	> 100 mg/kg
CC(=O)NC(NNC(=O)OCc1ccccc1)C(=O)NCc1ccccc1 (stereo unspecified)	55.6 mg/kg
CC(=O)NC(NC(=O)C(F)(F)F)C(=O)NCc1ccccc1 (stereo unspecified)	> 300 mg/kg
CC(=O)NC(O)C(=O)NCc1ccccc1 (stereo unspecified)	80.1 mg/kg
CCOC(NC(C)=O)C(=O)NCc1ccccc1 (stereo unspecified)	62 mg/kg
CC(=O)NC(Sc1ccccc1)C(=O)NCc1ccccc1 (stereo unspecified)	> 300 mg/kg
CC(=O)NC(C(=O)NCc1ccccc1)[N+](C)(C)C.F[B-](F)(F)F (stereo unspecified)	> 100 mg/kg
CONC(NC(C)=O)C(=O)NCc1ccccc1 (stereo unspecified)	6.2 mg/kg
